# According to ChEMBL document CHEMBL4196064, “Identification of Pyrazolo[3,4-e][1,4]thiazepin based CYP51 inhibitors as potential Chagas disease therapeutic alternative: In vitro and in vivo evaluation, binding mode prediction and SAR exploration” (Eur J Med Chem, 2018):
# Calls of active or inactive are those of the source. No cut-off for these calls is given here.
# Experiments:
# Trypanosoma cruzi [1] = assay: Antitrypanosomal activity against Trypanosoma cruzi Tulahuen trypomastigote forms infected in mouse L929 cells assessed as reduction in infection level at 10 to 12 uM after 96 hrs by beta-galactosidase reporter gene assay relative to control; type: functional; set-up: scale not given: the % may be the effect or the level left
# Procedure, shortened: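 L929 cells infected 2 h with tissue culture-derived β-galactosidase-expressing Tulahuen trypomastigotes at 10:1 parasite/host cell ratio, rinsed, and held 48 h at 37℃. Single fixed concentration (10-12 µM) then applied, 96 h. Absorbance read at 570 nm; growth inhibition expressed relative to untreated cells. DMSO not above 0.6 %.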
# [2] = target: Sterol 14-alpha demethylase (Trypanosoma cruzi (strain CL Brener)) (UniProt Q7Z1V1); assay: Inhibition of recombinant Trypanosoma cruzi Tulahuen CYP51 expressed in Escherichia coli JM109 cell membranes assessed as residual activity at 0.0005 uM by fluorescence based analysis (reference value: 100%)
# Procedure, shortened: (§1)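 Fluorescence-based functional assay using recombinant T. cruzi (Tulahuen) CYP51. […] Residual activity was measured across a concentration series and fitted to a curve to give the IC50.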
# [3] = target: Sterol 14-alpha demethylase (Trypanosoma cruzi (strain CL Brener)) (UniProt Q7Z1V1); assay: Inhibition of recombinant Trypanosoma cruzi Tulahuen CYP51 expressed in Escherichia coli JM109 cell membranes assessed as residual activity at 0.05 uM by fluorescence based analysis (reference value: 100%); procedure, shortened: as §1
# [4] = target: Sterol 14-alpha demethylase (Trypanosoma cruzi (strain CL Brener)) (UniProt Q7Z1V1); assay: Inhibition of recombinant Trypanosoma cruzi Tulahuen CYP51 expressed in Escherichia coli JM109 cell membranes assessed as residual activity at 0.005 uM by fluorescence based analysis (reference value: 100%); procedure, shortened: as §1
# [5] = target: Sterol 14-alpha demethylase (Trypanosoma cruzi (strain CL Brener)) (UniProt Q7Z1V1); assay: Inhibition of recombinant Trypanosoma cruzi Tulahuen CYP51 expressed in Escherichia coli JM109 cell membranes assessed as residual activity at 0.17 uM by fluorescence based analysis (reference value: 100%); procedure, shortened: as §1
# [6] = target: Sterol 14-alpha demethylase (Trypanosoma cruzi (strain CL Brener)) (UniProt Q7Z1V1); assay: Inhibition of recombinant Trypanosoma cruzi Tulahuen CYP51 expressed in Escherichia coli JM109 cell membranes assessed as residual activity at 0.5 uM by fluorescence based analysis (reference value: 100%); procedure, shortened: as §1
# [7] = target: Sterol 14-alpha demethylase (Trypanosoma cruzi (strain CL Brener)) (UniProt Q7Z1V1); assay: Inhibition of recombinant Trypanosoma cruzi Tulahuen CYP51 expressed in Escherichia coli JM109 cell membranes assessed as residual activity at 0.0165 uM by fluorescence based analysis (reference value: 100%); procedure, shortened: as §1
# [8] = target: Sterol 14-alpha demethylase (Trypanosoma cruzi (strain CL Brener)) (UniProt Q7Z1V1); assay: Inhibition of recombinant Trypanosoma cruzi Tulahuen CYP51 expressed in Escherichia coli JM109 cell membranes assessed as residual activity at 0.00165 uM by fluorescence based analysis (reference value: 100%); procedure, shortened: as §1
# [9] = Selectivity index, ratio of LC50 for mouse L929 cells by Alamarblue assay to EC50 for Trypanosoma cruzi Tulahuen trypomastigote forms; type: toxicity; conditions: read-out: Selectivity Index
# Trypanosoma cruzi [10] = assay: Antitrypanosomal activity against Trypanosoma cruzi Tulahuen trypomastigote forms infected in mouse L929 cells assessed as reduction in parasite load after 96 hrs by beta-galactosidase reporter gene assay; type: functional, organism-based; conditions: L929, 96 h
# Procedure, shortened: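 L929 cells infected 2 h with tissue culture-derived Tulahuen β-galactosidase trypomastigotes (10:1 parasite/host cell), rinsed with saline, and left 48 h at 37℃. Increasing non-toxic concentrations applied for 96 h. Absorbance read at 570 nm, % growth inhibition versus untreated cells, EC50 derived; mean ± SD. DMSO not above 0.6 %.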
# Trypanosoma cruzi [11] = assay: Antitrypanosomal activity against bloodstream trypomastigote stage of Trypanosoma cruzi Y measured after 2 hrs by light microscopic analysis; type: functional, organism-based
# Procedure, shortened: (§2)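 Y strain bloodstream trypomastigotes from heart puncture of infected mice, at 5x10⁶/mL in RPMI 1640 with 5% FBS. Incubated at 37℃ with 0–50 µM for 2 or 24 h. […] Mean ± SD.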
# [12] = Cytotoxicity against mouse L929 cells assessed as reduction in cell viability after 96 hrs by light microscopic analysis; type: cell-based; conditions: read-out: LC50
# Procedure, shortened: (§3)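 L929 fibroblasts (4x10^3 cells/well) in RPMI 1640 with 10% FBS, incubated at 37°C with increasing concentrations for 96 h. Viability was read with AlamarBlue (6 h incubation, absorbance at 600 nm) and confirmed by light microscopy.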
# Trypanosoma cruzi [13] = assay: Antitrypanosomal activity against bloodstream trypomastigote stage of Trypanosoma cruzi Y measured after 24 hrs by light microscopic analysis; type: functional, organism-based; procedure, shortened: as §2
# [14] = Selectivity index, ratio of LC50 for mouse L929 cells by light microscopic analysis to EC50 for Trypanosoma cruzi Tulahuen trypomastigote forms; type: toxicity; conditions: read-out: Selectivity Index
# [15] = Cytotoxicity against mouse L929 cells assessed as reduction in cell viability after 96 hrs by Alamarblue assay; type: cell-based; conditions: read-out: LC50; procedure, shortened: as §3
# [16] = Cytotoxicity against Swiss Webster mouse cardiac cells assessed as reduction in cell viability after 24 hrs by light microscopic analysis; type: cell-based, Cardiac Muscle Cell; conditions: read-out: LC50
# Procedure, shortened: (§4)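 Primary cardiac cells from Swiss Webster mouse embryos, cultured at 37°C in DMEM with 5% FBS, CaCl2, glutamine and chick embryo extract. Uninfected cultures were exposed to increasing concentrations for 24 h. Viability was read with PrestoBlue (5 h incubation, absorbance at 570 nm) and checked by light microscopy for morphology.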
# [17] = Cytotoxicity against Swiss Webster mouse cardiac cells assessed as reduction in cell viability after 24 hrs by prestoblue assay; type: cell-based, Cardiac Muscle Cell; conditions: read-out: LC50; procedure, shortened: as §4
# [18] = Selectivity index, ratio of LC50 for Swiss Webster mouse cardiac cells by prestoblue assay to EC50 for bloodstream trypomastigote stage of Trypanosoma cruzi Y measured after 24 hrs; type: toxicity; conditions: read-out: Selectivity Index
# Procedure, shortened: (§5)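 The ratio is cardiac-cell LC50 (24 h) over the 24 h EC50 against Y-strain bloodstream trypomastigotes. Trypomastigotes (5x10^6/mL) were exposed to 0-50 µM at 37°C in RPMI with 5% FBS. Surviving parasites were counted in a Neubauer chamber, and the EC50 is the concentration halving the parasite number.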
# [19] = Selectivity index, ratio of LC50 for Swiss Webster mouse cardiac cells by light microscopic analysis to EC50 for bloodstream trypomastigote stage of Trypanosoma cruzi Y measured after 24 hrs; type: toxicity; conditions: read-out: Selectivity Index; procedure, shortened: as §5
# Trypanosoma cruzi [20] = assay: Trypanocidal activity against Trypanosoma cruzi Sylvio X10/7 intracellular amastigotes forms assessed as inhibition of maximum parasite growth measured every 24 hrs for 96 hrs by time-kill assay relative to control; type: functional
# Trypanosoma cruzi [21] = assay: Trypanocidal activity against Trypanosoma cruzi Sylvio X10/7 intracellular amastigotes forms measured every 24 hrs for 96 hrs by time-kill assay; type: functional
# Trypanosoma cruzi [22] = assay: Antitrypanosomal activity against bloodstream trypomastigote stage of Trypanosoma cruzi Y infected in Swiss Webster mouse assessed as reduction in parasitemia at 5 mg/kg, ip administered daily on day 5 to 9 post infection relative to control; type: functional
# Procedure, shortened: (§6)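 Male Swiss Webster mice (18–20 g) infected i.p. with 10^4 Y strain bloodstream trypomastigotes. Treatment given days 5–9 post infection: test compound i.p. 5–20 mg/kg/day (0.1 mL, DMSO then 20% Trappsol) or Bz 100 mg/kg/day p.o. (3% Tween 80 in water). Controls infected, vehicle only. Parasitemia counted by Pizzi-Brener in 5 µL tail blood; mortality checked daily to 30 days post treatment.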
# Trypanosoma cruzi [23] = assay: Antitrypanosomal activity against bloodstream trypomastigote stage of Trypanosoma cruzi Y infected in Swiss Webster mouse assessed as reduction in parasitemia at 10 mg/kg, ip administered daily on day 5 to 9 post infection relative to control; type: functional; procedure, shortened: as §6
# Trypanosoma cruzi [24] = assay: Antitrypanosomal activity against bloodstream trypomastigote stage of Trypanosoma cruzi Y infected in Swiss Webster mouse assessed as increase in mouse survival at 5 to 20 mg/kg, ip administered daily on day 5 to 9 measured daily until 30 days post dose relative to control; type: functional, organism-based; procedure, shortened: as §6
# Trypanosoma cruzi [25] = assay: Antitrypanosomal activity against bloodstream trypomastigote stage of Trypanosoma cruzi Y infected in Swiss Webster mouse assessed as reduction in parasitemia at 20 mg/kg, ip administered daily on day 5 to 9 post infection relative to control; type: functional; procedure, shortened: as §6
# Chain of Sterol 14-alpha demethylase (Trypanosoma cruzi (strain CL Brener)) (Q7Z1V1 whole entry, looked up): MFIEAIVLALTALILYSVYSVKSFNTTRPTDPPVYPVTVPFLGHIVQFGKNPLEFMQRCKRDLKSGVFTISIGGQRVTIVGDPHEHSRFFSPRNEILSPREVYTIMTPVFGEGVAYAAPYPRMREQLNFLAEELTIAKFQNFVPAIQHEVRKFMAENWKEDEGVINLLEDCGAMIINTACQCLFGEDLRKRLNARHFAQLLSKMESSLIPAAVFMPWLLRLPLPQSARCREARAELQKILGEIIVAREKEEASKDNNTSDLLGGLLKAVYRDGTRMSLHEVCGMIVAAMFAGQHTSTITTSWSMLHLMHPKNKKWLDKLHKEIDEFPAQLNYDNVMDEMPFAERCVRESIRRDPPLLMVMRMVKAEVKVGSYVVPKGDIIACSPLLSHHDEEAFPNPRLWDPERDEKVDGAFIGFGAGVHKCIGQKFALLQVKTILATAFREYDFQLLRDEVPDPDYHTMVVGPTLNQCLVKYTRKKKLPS
smiles,measurement,setting,value
Cc1n[nH]c2c1[C@@H](c1ccc(OC(C)C)cc1)S[C@@H](C)C(=O)N2,Activity,Trypanosoma cruzi [1],0%
COc1cc([C@H]2S[C@@H](C)C(=O)Nc3[nH]nc(C)c32)ccc1OCc1cccc(C)c1,Activity,Trypanosoma cruzi [1],25.05%
Cc1n[nH]c2c1[C@@H](c1ccc(OCc3ccc(Cl)cc3)cc1)S[C@@H](C)C(=O)N2,Activity,Trypanosoma cruzi [1],14.88%
CC[C@@H]([C@H](C)O)n1ncn(-c2ccc(N3CCN(c4ccc(OC[C@@H]5CO[C@@](Cn6cncn6)(c6ccc(F)cc6F)C5)cc4)CC3)cc2)c1=O,Activity,[2],100%
same,Activity,[3],32%
same,Activity,[4],92.8%
same,Activity,[5],0%
same,Activity,[6],0%
same,Activity,[7],71.9%
same,Activity,[8],98.4%
COc1cc([C@H]2S[C@@H](C)C(=O)Nc3[nH]nc(C)c32)ccc1OCc1ccccc1Cl,Activity,Trypanosoma cruzi [1],27.88%
COc1cc([C@H]2S[C@@H](C)C(=O)Nc3[nH]nc(C)c32)ccc1OCc1ccc(Cl)cc1,selectivity ratio,[9],4.7
same,Activity,Trypanosoma cruzi [1],53.94%
same,EC50,Trypanosoma cruzi [10],10.8 µM
same,EC50,Trypanosoma cruzi [11],> 50 µM
same,CC50 at 96 h,[12],50.6 µM
same,EC50,Trypanosoma cruzi [13],39.4 µM
same,selectivity ratio,[14],4.7
same,CC50 at 96 h,[15],50.6 µM
C=CCOc1ccc([C@H]2S[C@@H](C)C(=O)Nc3[nH]nc(C)c32)cc1,Activity,Trypanosoma cruzi [1],0%
Cc1n[nH]c2c1[C@@H](c1ccc(OCc3ccccc3F)cc1)S[C@@H](C)C(=O)N2,selectivity ratio,[9],> 38
same,Activity,Trypanosoma cruzi [1],63.64%
same,EC50,Trypanosoma cruzi [10],5.3 µM
same,CC50 at 24 h,[16],> 200 µM
same,CC50 at 24 h,[17],> 200 µM
same,EC50,Trypanosoma cruzi [11],> 50 µM
same,CC50 at 96 h,[12],> 200 µM
same,selectivity ratio at 24 h,[18],> 4
same,EC50,Trypanosoma cruzi [13],> 50 µM
same,selectivity ratio,[14],> 38
same,CC50 at 96 h,[15],> 200 µM
same,selectivity ratio at 24 h,[19],> 4
COc1cc([C@H]2S[C@@H](C)C(=O)Nc3[nH]nc(C)c32)ccc1OCc1ccccc1,Activity,Trypanosoma cruzi [1],12.02%
CC1CS(=O)(=O)CCN1/N=C/c1ccc([N+](=O)[O-])o1 (stereo unspecified) [NIFURTIMOX],Imax,Trypanosoma cruzi [20],103%
same,MIC,Trypanosoma cruzi [21],5 µM
Cc1ccc(COc2ccc([C@H]3S[C@@H](C)C(=O)Nc4[nH]nc(C)c43)cc2)cc1,Activity,Trypanosoma cruzi [1],0%
COc1cc([C@H]2S[C@@H](C)C(=O)Nc3[nH]nc(C)c32)ccc1OCc1cccc(Cl)c1,Activity,Trypanosoma cruzi [1],39.94%
Cc1n[nH]c2c1[C@@H](c1ccc(OCc3ccc(F)cc3)cc1)S[C@@H](C)C(=O)N2,Activity,Trypanosoma cruzi [1],32.42%
COc1cc([C@H]2S[C@@H](C)C(=O)Nc3[nH]nc(C)c32)ccc1OCc1ccccc1C,Activity,Trypanosoma cruzi [1],16.43%
Cc1cccc(COc2ccc([C@H]3S[C@@H](C)C(=O)Nc4[nH]nc(C)c43)cc2)c1,selectivity ratio,[9],36.6
same,Activity,Trypanosoma cruzi [22],inactive
same,Activity,Trypanosoma cruzi [1],89.25%
same,EC50,Trypanosoma cruzi [10],2.7 µM
same,Activity,Trypanosoma cruzi [23],inactive
same,CC50 at 24 h,[16],66 µM
same,CC50 at 24 h,[17],66 µM
same,Activity,Trypanosoma cruzi [24],inactive
same,Activity,Trypanosoma cruzi [25],inactive
same,EC50,Trypanosoma cruzi [11],> 50 µM
same,CC50 at 96 h,[12],98.9 µM
same,selectivity ratio at 24 h,[18],3.2
same,EC50,Trypanosoma cruzi [13],20.6 µM
same,selectivity ratio,[14],36.6
same,CC50 at 96 h,[15],98.9 µM
same,selectivity ratio at 24 h,[19],3.2
COc1cc([C@H]2S[C@@H](C)C(=O)Nc3[nH]nc(C)c32)ccc1OCc1ccc(C)cc1,Activity,Trypanosoma cruzi [1],1.98%
Cc1n[nH]c2c1[C@@H](c1ccc(OCc3cccc(F)c3)cc1)S[C@@H](C)C(=O)N2,selectivity ratio,[9],19.4
same,Activity,Trypanosoma cruzi [1],70.68%
same,EC50,Trypanosoma cruzi [10],5.32 µM
same,CC50 at 24 h,[16],94 µM
same,CC50 at 24 h,[17],94 µM
same,EC50,Trypanosoma cruzi [11],> 50 µM
same,CC50 at 96 h,[12],103 µM
same,selectivity ratio at 24 h,[18],3.71
same,EC50,Trypanosoma cruzi [13],47 µM
same,selectivity ratio,[14],19.4
same,CC50 at 96 h,[15],103 µM
same,selectivity ratio at 24 h,[19],3.71
Cc1ccccc1COc1ccc([C@H]2S[C@@H](C)C(=O)Nc3[nH]nc(C)c32)cc1,selectivity ratio,[9],50.4
same,Activity,Trypanosoma cruzi [1],69.14%
same,EC50,Trypanosoma cruzi [10],2.2 µM
same,CC50 at 24 h,[16],> 200 µM
same,CC50 at 24 h,[17],> 200 µM
same,EC50,Trypanosoma cruzi [11],> 50 µM
same,CC50 at 96 h,[12],111 µM
same,selectivity ratio at 24 h,[18],> 5.2
same,EC50,Trypanosoma cruzi [13],38.6 µM
same,selectivity ratio,[14],50.4
same,CC50 at 96 h,[15],111 µM
same,selectivity ratio at 24 h,[19],> 5.2
CCCOc1ccc([C@H]2S[C@@H](C)C(=O)Nc3[nH]nc(C)c32)cc1,Activity,Trypanosoma cruzi [1],0%
